Test results reported in PubChem BioAssay.
The source made the active and inactive calls.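 How the source made its calls, unless noted: active means visual image review flags a hit and inhibition of aggregation exceeds 20%; inconclusive means visual hit but inhibition at or below 20%; inactive means no hit on visual image review.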

How the values were obtained:
[1] = inhibitors of TNFa-induced NFkB p65 translocation, primary screen, imaging, HUVEC, MLSMR starter and 10KST1 sets (AID 438;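 active means inhibition above 20% together with a positive visual image hit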;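 further: compound added about 3h40 before a 20 min TNFalpha stimulation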;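 on inhibition: signal is the nuclear over cytoplasmic p65 intensity ratio per well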); conditions: HUVEC TNFa-induced p65 nuclear translocation; cell count: measured here: nuclei count (cytotoxicity indicator), at 2.08 µM; inhibition: at 2 µM, stronger effect = higher value, 0% TNFa-plus-vehicle, 100% no-TNFa wells
[2] = inhibitors of mutant huntingtin aggregation, primary screen, imaging, exon1htt(103Q)mCFP cells, high-content imaging (AID 483); conditions: exon1htt(103Q)mCFP cell line, aggregate imaging, at 2 µM; inhibition of aggregation: stronger effect = higher value; nuclei count: measured here: cell count, toxicity;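 further: compound exposure lasted 3 days before fixation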;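 on nuclei count: percent of the per-plate median nuclei count of sample wells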
[3] = inhibitors of E-selectin induction by TNFa, primary screen, imaging, HUVEC, immunofluorescence, MLSMR starter and 10KST1 sets (AID 487;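 active means visually confirmed hit in the image check and inhibition above 20%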;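 on inhibition: signal is fraction of cell area covered by stained E-selectin grains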;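 on nuclei count: 100% = median nuclei count of all wells on the same plate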); conditions: HUVEC TNFalpha-induced E-selectin immunofluorescence imaging, at 2 µM; inhibition: stronger effect = higher value; nuclei count: measured here: cell number, toxicity
[4] = target: Voltage-gated potassium channel subunit beta-2 (Rattus norvegicus) (UniProt P62483); assay: KvBeta enzyme negative modulators, primary screen, biochemical, NADPH fluorescence (AID 622;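 active means fluorescence slope higher than the sample average by over 3 SD, cut at about -0.22 in these data, passing the limit was not always enough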;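 further: slope of raw intensity against log time taken from 70 to 1610 s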); conditions: recombinant KvBeta, 4-cyanobenzaldehyde reduction, at 10 µM, stronger effect = higher value
Sequence of Voltage-gated potassium channel subunit beta-2 (Rattus norvegicus) (P62483 whole entry, looked up): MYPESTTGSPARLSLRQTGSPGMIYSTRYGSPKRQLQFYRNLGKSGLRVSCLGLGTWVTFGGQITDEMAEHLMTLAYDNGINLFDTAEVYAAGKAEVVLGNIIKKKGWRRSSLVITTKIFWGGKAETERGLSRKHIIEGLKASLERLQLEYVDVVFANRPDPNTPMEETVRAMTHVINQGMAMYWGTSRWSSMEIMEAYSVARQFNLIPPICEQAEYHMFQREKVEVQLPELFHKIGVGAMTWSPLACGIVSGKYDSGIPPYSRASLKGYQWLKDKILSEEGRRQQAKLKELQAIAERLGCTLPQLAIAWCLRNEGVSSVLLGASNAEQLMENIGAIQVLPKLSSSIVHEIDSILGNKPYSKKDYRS

[5] = target: Voltage-gated potassium channel subunit beta-2 (Rattus norvegicus) (UniProt P62483); assay: KvBeta positive modulators, primary screen, biochemical, NADPH fluorescence (AID 623;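 active means NADPH fluorescence slope more negative than the mean of all samples by about 3 SD, 99.7% confidence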;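 further: fluorescence intensity change per second fitted from 20 to 320 s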); conditions: Recombinant KvBeta, NADPH fluorescence decrease slope, 10 min; at 10 µM; stronger effect = lower value
[6] = target: Alpha-2C adrenergic receptor (Homo sapiens) (UniProt P18825); assay: modulators of alpha2C/GIRK thallium flux, primary screen, cell-based, HEK293 alpha2C/GIRK1/2 (AID 624;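 active means fluorescence slope after compound addition differing from the mean of all screened samples at 99.7% confidence, in either direction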;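 further: slope of fluorescence ratio to pre-addition baseline per second over 15 to 24 s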); conditions: thallium flux BTC fluorescence, at 10 µM, actives lie on both sides
Sequence of Alpha-2C adrenergic receptor (Homo sapiens) (P18825 whole entry, looked up): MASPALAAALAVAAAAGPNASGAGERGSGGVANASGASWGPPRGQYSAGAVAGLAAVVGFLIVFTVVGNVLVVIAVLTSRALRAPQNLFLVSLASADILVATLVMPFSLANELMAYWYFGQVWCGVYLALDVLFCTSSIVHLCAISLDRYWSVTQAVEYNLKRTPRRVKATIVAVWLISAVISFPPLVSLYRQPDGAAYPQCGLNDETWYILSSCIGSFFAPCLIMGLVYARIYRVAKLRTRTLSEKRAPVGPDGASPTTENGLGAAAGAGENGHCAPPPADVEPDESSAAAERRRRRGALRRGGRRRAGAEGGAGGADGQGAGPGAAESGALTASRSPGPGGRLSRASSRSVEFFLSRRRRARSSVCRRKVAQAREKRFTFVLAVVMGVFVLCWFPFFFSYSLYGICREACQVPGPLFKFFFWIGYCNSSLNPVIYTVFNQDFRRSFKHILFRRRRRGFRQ

[7] = inhibitors of larval lipid processing in zebrafish, primary screen, whole organism, PED6 fluorescence, gall bladder and intestine (AID 686;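 active means a full or partial loss of lipid-probe fluorescence in the fish gall bladder, intestine or both, judged by eye; inactive means no fluorescence loss, or compound toxic to the fish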;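 further: larvae 5 to 7 days old with five fish per well; signal comes from phospholipase A2 cleavage of quenched PED6 carried via bile; overnight exposure to compound and PED6 before scoring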); conditions: Zebrafish larvae PED6 lipid processing, fluorescence scoring; screened at 20 µM (by protocol)
How it was run: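 Doses: 20 µM single dose. Test system: live zebrafish larvae aged 5-7 days, whole organism. Quantity: five larvae per well. Measured by: By-eye fluorescence microscopy. Reagent: ingested quenched lipid PED6 at 100 nM. Read-out: visual per-well fluorescence inhibition score. Times: overnight exposure of larvae to compound plus PED6.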

[8] = inhibitors of Sendai virus-induced IRF3 signaling, primary screen, TLR/RLR signaling modifier project, cell-based, Sendai virus stimulus, luciferase, 10K MLSCN set (AID 602276;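 active means inhibition at or above 50% at 10 µM; inactive means inhibition below 50%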;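 further: firefly luciferase from ISG56 promoter only with Renilla not read in this screen; 0% = Sendai virus plus DMSO and 100% = medium plus DMSO without virus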); conditions: HEK293 RL24 IRF3 luciferase reporter, at 10 µM, stronger effect = higher value
[9] = inhibitors of poly I:C-induced TLR3 signaling, primary screen, cell-based, poly I:C stimulus, luciferase, 10K MLSCN set (AID 602277;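 active means inhibition of the reporter signal at or above 50%; inactive means inhibition below 50%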); conditions: HEK293-TLR3 RL24 IRF3 luciferase reporter, at 10 µM, stronger effect = higher value

Structure (SMILES)	cell count [1]	inhibition [1]	inhibition of aggregation [2]	nuclei count [2]	inhibition [3]	nuclei count [3]	fluorescence slope [4]	NADPH fluorescence slope [5]	slope [6]	outcome [7]	inhibition [8]	inhibition [9]
CCOC(=O)c1nnc2ccnn2c1N	529	6.8% (inactive)	-6.1% (inactive)	108%	-120% (inactive)	111%	-0.448 (inactive)	-0.000165 (inactive)	0.00514 (inactive)	inactive	8.28% (inactive)	16.2% (inactive)
COc1ccccc1C1N(c2ccc(F)cc2)C(=O)C2CCCN21 (centres undefined)	429	-3.9% (inactive)	7.1% (inactive)	84.3%	27.9% (inactive)	91.4%	-0.377 (inactive)	-7.5e-05 (inactive)	0.00544 (inactive)	inactive	9.07% (inactive)	14.8% (inactive)
CCSCc1nnc(SCC(=O)Nc2cccc(SC)c2)n1C	492	-5.8% (inactive)	0.2% (inactive)	101%	-43.2% (inactive)	147%	-0.452 (inactive)	-4.6e-05 (inactive)	0.00484 (inactive)	inactive	9.84% (inactive)	18.9% (inactive)
COc1cc(-c2nc(S(=O)(=O)c3ccc(C)cc3)c(N(C)C)o2)cc(OC)c1OC	432	-6.3% (inactive)	-5.1% (inactive)	105%	-57% (inactive)	108%	-0.386 (inactive)	-9.2e-05 (inactive)	0.00686 (inactive)	inactive	-11.7% (inactive)	-7.3% (inactive)
Cc1nc2ccc(F)cc2cc1C(=O)NCC1CCCO1 (centres undefined)	421	-8.7% (inactive)	7.6% (inactive)	96.4%	-34.7% (inactive)	115%	-0.432 (inactive)	-4.9e-05 (inactive)	0.00492 (inactive)	inactive	17.3% (inactive)	27.4% (inactive)
Cc1nnc(NC(=O)C2CCCO2)s1 (centres undefined)	345	5.2% (inactive)	-9.5% (inactive)	97.4%	-105% (inactive)	104%	-0.467 (inactive)	-4.2e-05 (inactive)	0.00593 (inactive)	active; weak signal in gallbladder only	6.24% (inactive)	6.47% (inactive)
COc1ccccc1N1CCN(C(=O)C2CCN(S(=O)(=O)c3ccc(F)cc3)CC2)CC1	676	11.9% (inactive)	6.6% (inactive)	108%	-23.6% (inactive)	96.3%	-0.415 (inactive)	-2.3e-05 (inactive)	0.00451 (inactive)	inactive	-6.92% (inactive)	-9.69% (inactive)
CC(=O)/C(C[N+]1(C)CCCCC1)=N\O	566	12.1% (inactive)	17.4% (inactive)	107%	26.6% (inactive)	107%	-0.403 (inactive)	-5.2e-05 (inactive)	0.00495 (inactive)	inactive	8.76% (inactive)	13.4% (inactive)
N#Cc1c(N)oc(-c2cccs2)c1-c1cccs1	508	2.6% (inactive)	-9.8% (inactive)	93.1%	-29.4% (inactive)	120%	-0.306 (inactive)	-3e-05 (inactive)	0.00454 (inactive)	inactive	-45.9% (inactive)	50.6% (active)
CCc1nnc(NC(=O)CSc2nnc3ncccn23)s1	341	-5.8% (inactive)	-25.9% (inactive)	132%	-34.8% (inactive)	102%	-0.437 (inactive)	-9.3e-05 (inactive)	0.00648 (inactive)	inactive	18.7% (inactive)	25.6% (inactive)
CCOC(=O)c1sc(NC(=O)CSc2ncn(-c3ccccc3)n2)nc1C	527	-6.5% (inactive)	14.5% (inactive)	102%	-8% (inactive)	69.6%	-0.363 (inactive)	2.2e-05 (inactive)	0.00535 (inactive)	inactive	13.7% (inactive)	13% (inactive)
O=C(CN1CCN(c2nc(-c3ccc(Cl)cc3)cs2)CC1)NCc1ccco1	638	-7.3% (inactive)	9.3% (inactive)	90.1%	-53.5% (inactive)	108%	-0.463 (inactive)	-3.9e-05 (inactive)	0.00435 (inactive)	inactive	-3.86% (inactive)	98.3% (active)
Cc1ccc2nc3c(cc2c1)CN(Cc1ccco1)C(=NCC1CCCO1)S3 (centres undefined)	543	0.7% (inactive)	28.7% (inactive)	82.4%	-2.1% (inactive)	106%	-0.372 (inactive)	-6.6e-05 (inactive)	0.00724 (inactive)	inactive	13.9% (inactive)	11.5% (inactive)
FC(F)Oc1cccc2cccnc12	538	-5.8% (inactive)	-5.4% (inactive)	103%	67.2% (active)	82.3%	-0.345 (inactive)	-1.3e-05 (inactive)	0.00451 (inactive)	inactive	10.2% (inactive)	9.81% (inactive)
COc1cc(NC(=O)Nc2cccc(C(C)=O)c2)cc(OC)c1OC	674	-9.3% (inactive)	-22% (inactive)	99.7%	-136% (inactive)	97.7%	-0.438 (inactive)	-4.1e-05 (inactive)	0.00508 (inactive)	inactive	14% (inactive)	12.9% (inactive)
Nc1cc(N)nc(SCc2ccccc2)n1	371	1.1% (inactive)	6.6% (inactive)	103%	-26.1% (inactive)	108%	-0.499 (inactive)	1.3e-05 (inactive)	0.00402 (inactive)	inactive	-47.8% (inactive)	-101% (inactive)
CCN(CC)S(=O)(=O)c1cccc(-c2nnc(SCCOc3ccccc3C)o2)c1	356	0.4% (inactive)	-13.5% (inactive)	95.4%	3.8% (inactive)	114%	-0.458 (inactive)	-8e-05 (inactive)	0.00732 (inactive)	inactive	9.64% (inactive)	-24.4% (inactive)
COC(=O)C1C2C=CC3(CN(CC4CCCO4)C(=O)C13)O2 (centres undefined)	504	4% (inactive)	-7.3% (inactive)	111%	9.9% (inactive)	98.5%	-0.457 (inactive)	-1.5e-05 (inactive)	0.00504 (inactive)	inactive	5.61% (inactive)	11.6% (inactive)
N#CC1=C(N)N2C(=C(C#N)C13CCCCC3)SC1CCCCC12O (centres undefined)	322	11.4% (inactive)	3.6% (inactive)	91.5%	-4.6% (inactive)	116%	-0.405 (inactive)	1.2e-05 (inactive)	0.00499 (inactive)	inactive	19% (inactive)	24.3% (inactive)
c1ccc(-c2cc(CSc3nc4ccccc4[nH]3)on2)cc1	416	5.3% (inactive)	-43% (inactive)	99.4%	-68.7% (inactive)	116%	-0.376 (inactive)	-8.1e-05 (inactive)	0.00533 (inactive)	inactive	-0.361% (inactive)	-25% (inactive)
Cc1nn(Cc2ccccc2)c2c1C(c1ccncc1)C(C#N)=C(N)O2 (centres undefined)	273	-1.3% (inactive)	17.9% (inactive)	62.3%	-58.9% (inactive)	97.3%	-0.381 (inactive)	-5.9e-05 (inactive)	0.0052 (inactive)	inactive	2.54% (inactive)	0.489% (inactive)
O=c1c2cnn(-c3ccccc3)c2ncn1/N=C/c1ccncc1	476	-7.8% (inactive)	3.3% (inactive)	119%	-71.4% (inactive)	108%	-0.378 (inactive)	-5.9e-05 (inactive)	0.00444 (inactive)	inactive	11.6% (inactive)	11.3% (inactive)
CC(=O)NC(C)C(=O)OCc1ccc(Cl)cc1Cl (centres undefined)	478	-21.6% (inactive)	-3.7% (inactive)	74.8%	-22.9% (inactive)	134%	-0.467 (inactive)	-5.2e-05 (inactive)	0.00444 (inactive)	inactive	10.8% (inactive)	12.4% (inactive)
Cc1cccc(C)c1NC(=O)COC(=O)c1nonc1N	429	-1.3% (inactive)	3.6% (inactive)	99.3%	32.7% (inactive)	87.2%	-0.34 (inactive)	-6.4e-05 (inactive)	0.0052 (inactive)	inactive	4.72% (inactive)	2% (inactive)
CC(C)(C)n1ncc2c(=O)n(CC(=O)NCc3ccccc3)cnc21	615	2.4% (inactive)	0.5% (inactive)	82.4%	-117% (inactive)	104%	-0.296 (inactive)	-1.3e-05 (inactive)	0.00536 (inactive)	inactive	-28.3% (inactive)	69.7% (active)
CC(=O)c1cccc(NC(=O)NCc2ccco2)c1	385	0.8% (inactive)	-4.5% (inactive)	74.6%	-43.8% (inactive)	79.8%	-0.386 (inactive)	6.8e-06 (inactive)	0.00558 (inactive)	inactive	-3.74% (inactive)	-37.3% (inactive)
COc1ccc(S(=O)(=O)NCCCN2CCOCC2)c2ccccc12	674	-3.5% (inactive)	-7.8% (inactive)	102%	-82.6% (inactive)	100%	-0.356 (inactive)	-3.4e-05 (inactive)	0.00569 (inactive)	inactive	14.4% (inactive)	19.6% (inactive)
